The MIC is the lowest concentration that inhibits growth of the organism. One may read the MIC50 as the lowest concentration that inhibits either 50% of growth or 50% of the strains tested, depending on the study. For orientation: MIC90 means an inhibitory concentration at the 90% level, which refers to growth in some studies and to a panel of isolates in others.

This is an account of results in ChEMBL document CHEMBL4014261, “Design, Synthesis, and Antimicrobial Evaluation of a Novel Bone-Targeting Bisphosphonate-Ciprofloxacin Conjugate for the Treatment of Osteomyelitis Biofilms” (J Med Chem, 2017).

≈ marks a conversion by molar mass, not a printed value. Calls of active or inactive are those of the source. The rule behind the calls is not given here.

Series [1] concerns Staphylococcus aureus. Kind of series: Bactericidal activity against methicillin-susceptible Staphylococcus aureus ATCC 6538 planktonic cells assessed as reduction in bacterial growth at 15.6 ug/ml after 24 hrs by time kill assay. The arrangement: scale not given: the % may be the effect or the level left.
Series [2] concerns Staphylococcus aureus. Nature of the series: Antibiofilm activity against Staphylococcus aureus ATCC 6538 assessed as CFU counts at 10 ug/mL pretreated with HA for 24 hrs followed by organism inoculation measured after 24 hrs (reference value: 4.5 x 10^10CFU). The format is functional. In outline: (§1)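 HA discs were soaked 24 h at 37 °C in 2 mL compound solution, with DMSO or phosphate-buffer controls, then rinsed 3× with sterile water. Discs were inoculated with 2 mL of 0.5 McFarland S. aureus ATCC 6538 for biofilm formation. Biofilm CFU were counted after 24 h growth.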

The subject of series [3] is Staphylococcus aureus. Nature of the series: Antibacterial activity against methicillin-resistant Staphylococcus aureus MR4-CIPS planktonic cells after 24 hrs by microdilution assay. It counts as functional. In outline: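 Broth microdilution: 100 µL of 1 × 10^5 CFU/mL inoculum with graded compound concentrations, read at 580 nm before and after 24 h at 37 °C with shaking to prevent biofilm formation. Relative cell number is taken against medium + microbes controls, with 1% DMSO in the ciprofloxacin control. Growth is confirmed by 48 h subculture in fresh medium and by plating. MIC is expressed as parent-antibiotic equivalents.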
In general terms: Broth dilution looks for growth in wells or tubes with falling amounts of substance.

Series [4] has as its system Staphylococcus aureus. Nature of the series: Antibiofilm activity against Staphylococcus aureus ATCC 6538 assessed as CFU counts at 5 ug/mL pretreated with HA for 24 hrs followed by organism inoculation measured after 24 hrs (reference value: 4.5 x 10^10CFU). The format is functional. The procedure, abridged: as §1
In series [5] the test system is Staphylococcus aureus. Nature of the series: Antibacterial activity against methicillin-sensitive Staphylococcus aureus isolate 5 planktonic cells after 24 hrs by microdilution assay. The format is functional. Conditions: isolate 5, 24 h. The procedure, abridged:
(§2)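 Planktonic cells at 1 × 10^5 CFU/mL were exposed to compound, and A580 was read at 0 h and after 24 h at 37 °C with shaking. Controls were medium plus microbes, with 1% (v/v) DMSO where the solvent was used. Relative cell number was calculated against the control. Results were confirmed by subculture in fresh medium (48 h, 37 °C) and plating. Conjugate concentrations were expressed as parent-antibiotic equivalents.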

The subject of another series is Rattus norvegicus. Nature of the series: Toxicity in jawbone peri-implant osteomyelitis Sprague-Dawley rat model infected with Aggregatibacter actinomycetemcomitans assessed as signs of gross tolerability at 0.3 mg/kg, ip administered 3 times per week measured after 1 week post pharmacotherapy. It counts as organism-based. As to conditions: in vivo, 168 h. The procedure, abridged:
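Rats bearing infected palatal implants received i.p. dosing in sterile saline. They were observed during therapy for cutaneous injection-site reactions, inflammation and gross tolerability issues, and were euthanized one week after pharmacotherapy.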

The next series relates to Hydroxyapatite. Kind of series: Binding affinity to Hydroxyapatite at 1.95 to 250 ug/mL up to 24 hrs by spectroscopic analysis. In outline:
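HA spherules (final 10 mg/mL) in TSB were mixed with compound (final 0.24–250 mg/L). Absorbance at 275 nm was read at 0 h and after 24 h at 37 °C with shaking, and relative compound concentration was derived by comparing the two readings.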

Series [6] deals with Staphylococcus aureus. Nature of the series: Bactericidal activity against methicillin-susceptible Staphylococcus aureus ATCC 6538 planktonic cells assessed as reduction in bacterial growth at 15.6 ug/ml after 2 hrs by time kill assay.
The test system of series [7] is Aggregatibacter actinomycetemcomitans. Kind of series: Antibiofilm activity against Aggregatibacter actinomycetemcomitans D7S-5 using hydroxyapatite as substrate at >15 ug/mL after 24 hrs. The format is functional.
Series [8] relates to Staphylococcus aureus. Kind of series: Antibiofilm activity against Staphylococcus aureus ATCC 6538 assessed as CFU counts at 1 ug/mL pretreated with HA for 24 hrs followed by organism inoculation measured after 24 hrs (reference value: 4.5 x 10^10CFU). The format is functional. The procedure, abridged:
as §1

Series [9] relates to Aggregatibacter actinomycetemcomitans. Kind of series: Antibiofilm activity against Aggregatibacter actinomycetemcomitans infected in jawbone peri-implant osteomyelitis Sprague-Dawley rat model assessed as mean CFU count/gram at 0.3 mg/kg, ip administered 3 times per week measured after 1 week post pharmacotherapy. The format is functional, organism-based. In outline:
(§3)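 Rats carried two titanium implants each, preinoculated with A. actinomycetemcomitans D7S-1 biofilm (10^9 CFU), placed bilaterally in palatal bone. One week after surgery, randomized groups received i.p. doses in sterile saline; the negative control was endotoxin-free saline. One week after treatment, 1 cm² peri-implant tissue and bone were homogenized in 0.5% saponin, serially diluted 10-fold and spread-plated on modified TSB (37 °C, 5% CO2, 48 h). Read-out was CFU/g and mean log10 reduction; analysts were blinded.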

Series [10] concerns Staphylococcus aureus. Nature of the series: Antibacterial activity against methicillin-sensitive Staphylococcus aureus isolate 3 planktonic cells after 24 hrs by microdilution assay. It counts as functional. Conditions: isolate 3, 24 h. In outline:
as §2

Series [11] concerns Staphylococcus aureus. Nature of the series: Bactericidal activity against methicillin-resistant Staphylococcus aureus MR4-CIPS planktonic cells assessed as reduction in bacterial growth at 7.8 ug/ml after 24 hrs by time kill assay relative to control. It counts as functional. The arrangement: scale not given: the % may be the effect or the level left. The procedure, abridged:
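Time-kill per CLSI on planktonic cultures, set up as the microdilution assay: 1 × 10^5 CFU/mL, 37 °C with shaking. A580 is read at 0, 1, 2, 4, 8, 16 and 24 h, and growth is expressed relative to untreated medium + microbes control. Concentrations are parent-antibiotic equivalents.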

The next series has as its system Pseudomonas aeruginosa. Kind of series: Bactericidal activity against Pseudomonas aeruginosa ATCC 15442 biofilm using hydroxyapatite as substrate assessed as reduction in colony forming units at 50 ug/ml at pH 4.8 to 7.4 after 24 hrs. The format is functional.
For series [12], the system named is Aggregatibacter actinomycetemcomitans. Kind of series: Antibiofilm activity against Aggregatibacter actinomycetemcomitans infected in jawbone peri-implant osteomyelitis Sprague-Dawley rat model assessed as reduction in bacterial count in bone at 0.1 to 1 mg/kg, ip single dose measured after 1 week post pharmacotherapy. It counts as functional, organism-based. In outline:
as §3

Series [13] concerns Staphylococcus aureus. Nature of the series: Antibiofilm activity against Staphylococcus aureus ATCC 6538 assessed as CFU counts at 100 ug/mL pretreated with HA for 24 hrs followed by organism inoculation measured after 24 hrs (reference value: 4.5 x 10^10CFU). It counts as functional. In outline:
as §1

Series [14] relates to Staphylococcus aureus. Nature of the series: Antibiofilm activity against Staphylococcus aureus ATCC 6538 assessed as CFU counts at 200 ug/mL pretreated with HA for 24 hrs followed by organism inoculation measured after 24 hrs (reference value: 4.5 x 10^10CFU). It counts as functional.
Series [15] deals with Staphylococcus aureus. Nature of the series: Antibacterial activity against methicillin-sensitive Staphylococcus aureus ATCC 6538 planktonic cells at pH 7.4 after 24 hrs by microdilution method. It counts as functional. As to conditions: ATCC 6538, 24 h. In outline:
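Planktonic ATCC 6538 was tested by microdilution in medium adjusted to pH 5 or pH 7.4 with KOH or HCl, with pH checked by universal indicator. MIC50 was determined at each pH.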

Series [16] has as its system Staphylococcus aureus. Nature of the series: Antibacterial activity against methicillin-sensitive Staphylococcus aureus isolate 4 planktonic cells after 24 hrs by microdilution assay. The format is functional. As to conditions: isolate 4, 24 h. In outline: as §2
For series [17], the system named is Staphylococcus aureus. Nature of the series: Antibacterial activity against methicillin-sensitive Staphylococcus aureus isolate 6 planktonic cells after 24 hrs by microdilution assay. The format is functional. Conditions: isolate 6, 24 h. In outline:
as §2

For series [18], the system named is Aggregatibacter actinomycetemcomitans. Kind of series: Antibiofilm activity against Aggregatibacter actinomycetemcomitans infected in jawbone peri-implant osteomyelitis Sprague-Dawley rat model assessed as mean CFU count/gram at 10 mg/kg, ip single dose measured after 1 week post pharmacotherapy. It counts as functional, organism-based. In outline: as §3
For series [19], the system named is Staphylococcus aureus. Kind of series: Antibacterial activity against methicillin-sensitive Staphylococcus aureus isolate 2 planktonic cells after 24 hrs by microdilution assay. It counts as functional. Conditions: isolate 2, 24 h. In outline: as §2

As to `O=C(O)c1cn(C2CC2)c2cc(N3CCN(C(=O)Oc4ccc(CC(P(=O)(O)O)P(=O)(O)O)cc4)CC3)c(F)cc2c1=O`, the Activity with Staphylococcus aureus [1] is listed as 50%; in the series on Staphylococcus aureus [4] it was 3.3 ×10⁹ CFU; in the series with Rattus norvegicus, “Non-Toxic”; with Staphylococcus aureus [8] it was 7.1 ×10¹⁰ CFU; in the series with Staphylococcus aureus [11] it was 50%. The result (with Staphylococcus aureus [2]; with Hydroxyapatite; in the series with Staphylococcus aureus [6]; in [7]; in series [9]; with Pseudomonas aeruginosa) was Active. Also, the outcome (in series [12]; in the series on Staphylococcus aureus [13]; in the series on Staphylococcus aureus [14]; in series [18]) was Active. Besides, the MIC turned out to be 15.6 µg/mL (≈ 24.4 µM) against Staphylococcus aureus [3]; 1.9 µg/mL (≈ 2.97 µM) against Staphylococcus aureus [5]; 0.49 µg/mL (≈ 0.766 µM) in the series with Staphylococcus aureus [10]; 3.9 µg/mL (≈ 6.1 µM) in the series with Staphylococcus aureus [16]; 7.8 µg/mL (≈ 12.2 µM) against Staphylococcus aureus [17]; 0.49 µg/mL (≈ 0.766 µM) with Staphylococcus aureus [19]. This molecule yielded an MIC50 with Staphylococcus aureus [15] of 15.6 µg/mL (≈ 24.4 µM). Besides, the MIC90 in the series on Staphylococcus aureus [15] amounted to 31.2 µg/mL (≈ 48.9 µM).
